The values below come from ChEMBL document CHEMBL1127562, “N-substituted spirosuccinimide, spiropyridazine, spiroazetidine, and acetic acid aldose reductase inhibitors derived from isoquinoline-1,3-diones. 2” (J Med Chem, 1994).

Structures are written as SMILES. Several values for one entry are separate records, joined by “and”; a condition that tells them apart may be missing. Equal entries are not always repeated. Activity calls are given as the source filed them. The calls are words filed in the database; no cut-off is given here.

A word on the inhibition: it is how much of the control response was suppressed. The Inhibition is how much of the control response was suppressed. A low value points to a weak effect. By IC50 is commonly meant the concentration needed to halve the response being measured. A higher IC50 goes with weaker potency. In general, ED50 refers to the dose that gives a 50% effect, or the effect in half of the subjects.

Assay [1] deals with Aldo-keto reductase family 1 member B1 (Bos taurus) (UniProt P16116). In words: Inhibition of aldose reductase activity in partially purified bovine lens preparation at 10e-5 M. The method, boiled down:
(§1)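 Partially purified bovine lens aldose reductase. Reduction of DL-glyceraldehyde substrate followed spectrophotometrically. Activity expressed as average inhibition at the tested concentrations, 1×10^-5, 1×10^-6, 1×10^-7 and 4×10^-6 M as printed; IC50 in M where given.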

For assay [2], the system named is Rattus norvegicus. Nature of the assay: Tested for in vivo inhibition of galactitol accumulation in the sciatic nerve of galactose-fed rats at the dose of 55.4 (mg/kg/day). It counts as functional. Put shortly: (§2)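 Rats fed a 20% galactose diet for 4 days, with test compound given in the diet at the stated daily dose (mg/kg/day). Read-out is inhibition of galactitol (polyol) accumulation in sciatic nerve. Values are % inhibition, mean ± SEM of six animals; p < 0.01 unless marked (some p < 0.05). NS = no significant inhibition of polyol accumulation. Tolrestat was the reference standard.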

In assay [3] the test system is Rattus norvegicus. Nature of the assay: Tested for in vivo inhibition of galactitol accumulation in the lens of galactose-fed rats at the dose of 48.8 (mg/kg/day); NS=Not significant. It counts as functional, organism-based. Conditions: Lens of camera-type eye.
For assay [4], the system named is Rattus norvegicus. Nature of the assay: Tested for in vivo inhibition of galactitol accumulation in the sciatic nerve of galactose-fed rats at the dose of 48.8 (mg/kg/day). Format: functional. Put shortly:
as §2

The subject of assay [5] is Rattus norvegicus. Nature of the assay: Tested for in vivo inhibition of galactitol accumulation in the lens of galactose-fed rats at the dose of 96.6 (mg/kg/day); NS=Not significant. It counts as functional, organism-based. To be noted: Lens of camera-type eye. The method, boiled down:
(§3)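 Galactosemic rats were fed 20% galactose for 4 days, with the compound mixed into the diet. […] galactitol accumulation was measured, and activity is given as % inhibition at the stated daily dose (mg/kg/day). Values are mean ± SEM of six animals; p < 0.01 unless indicated. NS means no significant inhibition of polyol accumulation.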

Assay [6] concerns Rattus norvegicus. In words: Tested for in vivo inhibition of galactitol accumulation in the sciatic nerve of galactose-fed rats at the dose of 96.6 (mg/kg/day). Format: functional. The method, boiled down: as §2
Assay [7] concerns Rattus norvegicus. Nature of the assay: Tested for in vivo inhibition of galactitol accumulation in the sciatic nerve of galactose-fed rats at the dose of 57.2 (mg/kg/day). It counts as functional. Put shortly:
as §2

For assay [8], the system named is Rattus norvegicus. In words: Tested for in vivo inhibition of galactitol accumulation in the lens of galactose-fed rats at the dose of 57.2 (mg/kg/day). It counts as functional, Lens of camera-type eye. Put shortly: as §3
The subject of assay [9] is Rattus norvegicus. In words: Tested for in vivo inhibition of galactitol accumulation in the lens of galactose-fed rats at the dose of 93.6 (mg/kg/day); NS=Not significant. It counts as functional, organism-based. Conditions: Lens of camera-type eye. The method, boiled down:
as §3

Assay [10] relates to Rattus norvegicus. Nature of the assay: Tested for in vivo inhibition of galactitol accumulation in the lens of galactose-fed rats at the dose of 49.3 (mg/kg/day); NS=Not significant. Format: functional, organism-based. To be noted: Lens of camera-type eye.
Assay [11] has as its system Rattus norvegicus. In words: Tested for in vivo inhibition of galactitol accumulation in the sciatic nerve of galactose-fed rats at the dose of 49.3 (mg/kg/day). It counts as functional. Put shortly:
as §2

Assay [12] has as its system Rattus norvegicus. Nature of the assay: Tested for in vivo inhibition of galactitol accumulation in the sciatic nerve of galactose-fed rats at the dose of 93.6 (mg/kg/day). It counts as functional. Put shortly: as §2
The subject of assay [13] is Rattus norvegicus. In words: Tested for in vivo inhibition of galactitol accumulation in the lens of galactose-fed rats at the dose of 25.4 (mg/kg/day); NS=Not significant. To be noted: Lens of camera-type eye. Format: functional, organism-based.
Assay [14] deals with Rattus norvegicus. In words: Tested for in vivo inhibition of galactitol accumulation in the sciatic nerve of galactose-fed rats at the dose of 25.4 (mg/kg/day). Format: functional. The method, boiled down:
(§4)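 Rats were given a 20% galactose diet for 4 days, with the test compound administered in the diet. Sciatic nerve galactitol accumulation was measured, and activity is given as % inhibition at the stated daily dose (mg/kg/day). Values are mean ± SEM, n = 6 animals; p < 0.01 unless indicated. NS means no significant inhibition of polyol accumulation.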

The subject of assay [15] is Rattus norvegicus. In words: Tested for in vivo inhibition of galactitol accumulation in the sciatic nerve of galactose-fed rats at the dose of 0.9 (mg/kg/day). Format: functional. Put shortly: as §4
The test system of assay [16] is Rattus norvegicus. In words: Tested for in vivo inhibition of galactitol accumulation in the sciatic nerve of galactose-fed rats at the dose of 0.5 (mg/kg/day). Format: functional. The method, boiled down:
as §4

Assay [17] has as its system Rattus norvegicus. Nature of the assay: Tested for in vivo inhibition of galactitol accumulation in the sciatic nerve of galactose-fed rats at the dose of 9.8 (mg/kg/day). It counts as functional. The method, boiled down:
as §2

Assay [18] relates to Rattus norvegicus. Nature of the assay: Tested for in vivo inhibition of galactitol accumulation in the lens of galactose-fed rats at the dose of 10.8 (mg/kg/day). Format: functional, Lens of camera-type eye.
Assay [19] has as its system Rattus norvegicus. Nature of the assay: Tested for in vivo inhibition of galactitol accumulation in the sciatic nerve of galactose-fed rats at the dose of 10.8 (mg/kg/day). Format: functional. The method, boiled down:
as §4

Assay [20] concerns Rattus norvegicus. Nature of the assay: Tested for in vivo inhibition of galactitol accumulation in the lens of galactose-fed rats at the dose of 0.9 (mg/kg/day); NS=Not significant. It counts as functional, organism-based. Conditions: Lens of camera-type eye.
In assay [21] the test system is Rattus norvegicus. Nature of the assay: Tested for in vivo inhibition of galactitol accumulation in the lens of galactose-fed rats at the dose of 86.1 (mg/kg/day). It counts as functional, Lens of camera-type eye. Put shortly:
as §3

For assay [22], the system named is Rattus norvegicus. Nature of the assay: Tested for in vivo inhibition of galactitol accumulation in the sciatic nerve of galactose-fed rats at the dose of 25 (mg/kg/day). Format: functional. Put shortly: as §4
Assay [23] relates to Rattus norvegicus. Nature of the assay: Tested for in vivo inhibition of galactitol accumulation in the lens of galactose-fed rats at the dose of 25 (mg/kg/day). Format: functional, Lens of camera-type eye.
The subject of assay [24] is Rattus norvegicus. In words: Tested for in vivo inhibition of galactitol accumulation in the lens of galactose-fed rats. Format: functional, organism-based. To be noted: Lens of camera-type eye.
Assay [25] concerns the target Aldo-keto reductase family 1 member B1 (Bos taurus, UniProt P16116). In words: Compound was tested in vitro for inhibition of aldose reductase activity in partially purified bovine lens preparation. The method, boiled down:
as §1

In assay [26] the test system is Rattus norvegicus. Nature of the assay: Tested for in vivo inhibition of galactitol accumulation in the sciatic nerve of galactose-fed rats. Format: functional, organism-based.
The subject of assay [27] is Rattus norvegicus. In words: Tested for in vivo inhibition of galactitol accumulation in the sciatic nerve of galactose-fed rats at the dose of 50.9 (mg/kg/day). It counts as functional. Put shortly:
as §2

Assay [28] has as its system Rattus norvegicus. In words: Tested for in vivo inhibition of galactitol accumulation in the lens of galactose-fed rats at the dose of 50.9 (mg/kg/day). Format: functional, Lens of camera-type eye.

`CN1C(=O)CC2(C(=O)N(Cc3ccc(Br)cc3F)C(=O)c3ccccc32)C(=O)N1C` (stereo unspecified): in assay [1], the inhibition entry was “inactive”. This compound showed an Inhibition in assay [2] of 76%.
As to `COC(=O)NC(=O)CC1C(=O)N(Cc2nc3cc(C(F)(F)F)ccc3s2)C(=O)c2ccccc21` (stereo unspecified), the inhibition in assay [1] worked out at 95%. Besides, the NS result in assay [3] is “inactive”. The Inhibition turned out to be 61% in assay [4] and 73% in assay [6]. The inhibition result in assay [5] was “inactive”.
Turning to `CC(=O)NN1C(=O)CC2(C(=O)N(Cc3ccc(Br)cc3F)C(=O)c3ccccc32)C1=O` (stereo unspecified), the inhibition entry in assay [1] was “inactive”. For the same compound, the Inhibition in [7] is reported as 73%; in assay [8], 25%.
For the compound `COC(=O)NC(=O)CC1C(=O)N(Cc2nc3cc(C(F)(F)F)ccc3s2)C(=O)c2ccc(F)cc21` (stereo unspecified), in [1], the inhibition stood at 83%. Further, the inhibition entry in assay [9] and in assay [10] was “inactive” in each case. Further, the figures for the Inhibition in [11] and in assay [12] were 39% and 59%, respectively.
With `COC(=O)NC(=O)CC1C(=O)N(Cc2ccc(Br)cc2F)C(=O)c2cc(OC)ccc21` (stereo unspecified), the inhibition entry in assay [13] was “inactive”. Besides, the Inhibition in assay [14] was 68%.
For the compound `CCN1C(=O)CC2(C1=O)C(=O)N(Cc1ccc(Br)cc1F)C(=O)c1ccccc12` (stereo unspecified), the inhibition result in assay [1] is “inactive”. The results for the Inhibition in assay [15] and in assay [16] were 65% and 37%, respectively.
Turning to `CN1C(=O)CC2(C1=O)C(=O)N(Cc1ccc(Cl)cc1)C(=O)c1ccccc12` (stereo unspecified), the Inhibition in assay [17] was determined as 35%. Besides, the inhibition result in assay [1] is “inactive”.
For `CC(C)=NN1C(=O)CC2(C(=O)N(Cc3ccc(Br)cc3F)C(=O)c3ccccc32)C1=O` (stereo unspecified), the Inhibition in assay [18] is on record as 30%; in assay [19] it was 82%. Besides, the inhibition entry in assay [1] and in [20] was “inactive” throughout.
On to `COC(=O)NC(=O)CC1C(=O)N(C)C(=O)c2ccc(Cl)cc21` (stereo unspecified), for which the inhibition in [1] came out at 65%. Further, the Inhibition in assay [21] is 54% and 81%; in assay [22] it was 53%; in [23] it was 24%.
In turn, `O=C1CC2(C(=O)N1)C(=O)N(Cc1ccc(Br)cc1F)C(=O)c1ccccc12` (stereo unspecified) gave an EC50 in assay [24] of 10 mg/kg/day. The compound further had an IC50 in [25] of 23 nM. For the same compound, the ED50 in assay [26] stood at 0.3 mg/kg/day.
For `CCC(CC)=NN1C(=O)CC2(C(=O)N(Cc3ccc(Br)cc3F)C(=O)c3ccccc32)C1=O` (stereo unspecified), the inhibition result in assay [1] was “inactive”. Moreover, the Inhibition stood at 98% in assay [27] and 71% in assay [28].
